Source: ChEMBL document CHEMBL1140409, “Discovery of potent, nonsystemic apical sodium-codependent bile acid transporter inhibitors (Part 2)” (J Med Chem, 2005)

Columns and labels:
[1] = Maximum biliary concentration (dissolved in aqueous Tween-80) was determined on intragastric administration at 5-0.04 mg/kg in […] of rat gavage model; type: ADME, organism-based, Bile; set-up: dose 0.04 mg/kg, route […]; details: […] (blood), po
[2] = Amount (dissolved in aqueous Tween-80) in bile of rat was determined by fecal bile acid content for 45 min in a 37 degree C; type: ADME, tissue-based, Feces; set-up: concentration or dose not given beside the values; details: in vivo, 0.75 h
Method in brief: (§1)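 Male Wistar rats (275–300 g) were gavaged once each morning for 4 days at 5, 0.2 or 0.04 mpk in aqueous 0.2% (v/v) Tween-80 (2 mL/kg). Feces from the final 48 h were homogenized in twice their weight of water. Homogenate was diluted in butanol/water (2:0.6), extracted 45 min at 37 °C, centrifuged, and bile acids (μmol/day) measured enzymatically. Scores compared against a reference analogue at 0.04 mg/kg.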

[3] = biological target: T1, Ileal sodium/bile acid cotransporter (Homo sapiens, UniProt Q12908); experiment: In vitro inhibition of ASBT mediated uptake of [14C]taurocholate (5 uM) in baby hamster cells expressing human IBAT; type: cell-based
T1 sequence (Q12908 whole entry): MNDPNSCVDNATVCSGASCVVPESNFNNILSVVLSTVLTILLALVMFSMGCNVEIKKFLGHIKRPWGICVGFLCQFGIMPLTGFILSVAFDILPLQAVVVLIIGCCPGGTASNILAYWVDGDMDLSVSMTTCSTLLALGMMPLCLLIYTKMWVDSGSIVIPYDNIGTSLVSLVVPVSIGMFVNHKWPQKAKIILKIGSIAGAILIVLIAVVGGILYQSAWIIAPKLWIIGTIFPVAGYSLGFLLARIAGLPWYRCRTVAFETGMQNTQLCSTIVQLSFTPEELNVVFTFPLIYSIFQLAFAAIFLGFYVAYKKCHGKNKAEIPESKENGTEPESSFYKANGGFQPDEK

[4] = Efficacy to increase fecal bile acid excretion; ++ is even more effective; type: ADME, tissue-based, Feces; details: rat; method in brief: as §1
[5] = Efficacy to increase fecal bile acid excretion; + is more efficacious; type: ADME, tissue-based, Feces; details: rat; method in brief: as §1
[6] = Maximum biliary concentration (dissolved in aqueous Tween-80) was determined on intragastric administration at 5-0.04 mg/kg in portal vein of rat gavage model; type: ADME, organism-based, Bile; set-up: dose 0.04 mg/kg, route […]; details: po

Cmax [1] | Activity [2] | IC50 [3] | Efficacy [4] | Efficacy [5] | Cmax [6] | Compound
960 ng/mL | 15.04% | 27 nM | – | – | – | CCCCC1(CCCC)CS(=O)(=O)c2ccc(N(C)C)cc2[C@@H](c2ccc(OCC(=O)O)cc2)[C@H]1O
– | 0.03% | 1 nM | Even more effective | – | – | CCCCC1(CCCC)CS(=O)(=O)c2ccc(N(C)C)cc2[C@@H](c2ccc(OCc3ccc(C[n+]4ccccc4)cc3)cc2)[C@H]1O
– | 0.24% | 2.3 nM | – | More efficacious than analogue 2 | – | CCCCC1(CCCC)CS(=O)(=O)c2ccc(N(C)C)cc2[C@@H](c2ccc(OCCCCCN(CC(=O)O)CC(=O)O)cc2)[C@H]1O
5100 ng/mL | 3.3% | 8.5 nM | Even more effective | – | 1100 ng/mL | CCCCC1(CCCC)CS(=O)(=O)c2ccc(N(C)C)cc2[C@@H](c2ccc(OCCCCC(=O)O)cc2)[C@H]1O
